Values after ≈ are worked out from the molar mass of the structure shown.
What was measured:
Format in all cases: functional
[1] = test system: Staphylococcus aureus; test: Antibacterial activity against Staphylococcus aureus XU21-T1 harboring cfr-encoding conjugative pSCFS7 and fexA by broth microdilution method
How it was run: (§1)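 Broth microdilution MICs per CLSI M07-A8 and M100-S20, run side by side on clinical MRSA isolate M05/0060, its plasmid-cured derivative M05/0060-C1, plasmid-free novobiocin-resistant recipient XU21 and transconjugant XU21-T1. Curing was by five serial 24 h passages in BHI broth at 43°C, 200 rpm. Transconjugants came from filter mating, selected on BHI agar with novobiocin 100 µg/ml plus chloramphenicol 30 µg/ml.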

[2] = test system: Staphylococcus aureus; test: Antibacterial activity against methicillin-resistant Staphylococcus aureus M05/0060 harboring cfr-encoding conjugative pSCFS7 and fexA by broth microdilution method; how it was run: as §1
[3] = test system: Staphylococcus aureus; test: Antibacterial activity against Staphylococcus aureus XU21 by broth microdilution method; how it was run: as §1
[4] = test system: Staphylococcus aureus; test: Antibacterial activity against pSCFS7-deficient methicillin-resistant Staphylococcus aureus M05/0060-C1 by broth microdilution method; how it was run: as §1

Compound	MIC [1] [µg/mL]	MIC [2] [µg/mL]	MIC [3] [µg/mL]	MIC [4] [µg/mL]
C=C[C@]1(C)C[C@@H](OC(=O)CSCCN(CC)CC)[C@]2(C)[C@H](C)CC[C@]3(CCC(=O)[C@H]32)[C@@H](C)[C@@H]1O [TIAMULIN]	≥ 128	≥ 128	1 (≈ 2.03 µM)	1 (≈ 2.03 µM)
CS(=O)(=O)c1ccc([C@@H](O)[C@@H](CF)NC(=O)C(Cl)Cl)cc1 [FLORFENICOL]	256 (≈ 715 µM)	256 (≈ 715 µM)	4 (≈ 11.2 µM)	4 (≈ 11.2 µM)
CCC[C@@H]1C[C@@H](C(=O)N[C@@H]([C@H]2O[C@H](SC)[C@H](O)[C@@H](O)[C@H]2O)[C@H](C)Cl)N(C)C1 [CLINDAMYCIN]	≥ 128	≥ 128	0.25 (≈ 0.588 µM)	0.25 (≈ 0.588 µM)
O=C(N[C@H](CO)[C@H](O)c1ccc([N+](=O)[O-])cc1)C(Cl)Cl [CHLORAMPHENICOL]	128 (≈ 396 µM)	256 (≈ 792 µM)	8 (≈ 24.8 µM)	8 (≈ 24.8 µM)
CC(=O)NC[C@H]1CN(c2ccc(N3CCOCC3)c(F)c2)C(=O)O1 [LINEZOLID]		8 (≈ 23.7 µM)	1 (≈ 2.96 µM)	1 (≈ 2.96 µM)
CC[C@H]1OC(=O)[C@H](C)[C@@H](O[C@H]2C[C@@](C)(OC)[C@@H](O)[C@H](C)O2)[C@H](C)[C@@H](O[C@@H]2O[C@H](C)C[C@H](N(C)C)[C@H]2O)[C@](C)(O)C[C@@H](C)C(=O)[C@H](C)[C@@H](O)[C@]1(C)O [ERYTHROMYCIN]	0.5 (≈ 0.681 µM)	≥ 64	0.5 (≈ 0.681 µM)	≥ 64
CC1=C\[C@@H](O)CC(=O)Cc2nc(co2)C(=O)N2CCC=C2C(=O)O[C@H](C(C)C)[C@H](C)/C=C/C(=O)NC\C=C\1 [VIRGINIAMYCIN FACTOR M1]	32 (≈ 60.9 µM)	32 (≈ 60.9 µM)	1 (≈ 1.9 µM)	1 (≈ 1.9 µM)
Cc1onc(-c2ccccc2)c1C(=O)N[C@@H]1C(=O)N2[C@@H]1SC(C)(C)[C@@H]2C(=O)O [OXACILLIN]	0.12 (≈ 0.299 µM)	≥ 32	0.12 (≈ 0.299 µM)	≥ 32
